The values below come from ChEMBL document CHEMBL4354879, “Bioisosteric Discovery of NPA101.3, a Second-Generation RET/VEGFR2 Inhibitor Optimized for Single-Agent Polypharmacology” (J Med Chem, 2020).

Activity calls are given as the source filed them. The rule behind the calls is not given here.

Series [1] relates to Proto-oncogene tyrosine-protein kinase receptor Ret (Homo sapiens), P07949 [V804L]. Kind of series: Inhibition of RET isoform 9 V804L mutant (unknown origin) expressed in rat Rat1 assessed as reduction in RET phosphorylation at Y1062 residue at 1 to 100 nM measured after 2 hrs by Western blot analysis. Type of series: cell-based. In outline: (§1)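 Serum-starved RAT1 (RET point mutants) or NIH3T3 (RET rearrangements) cells expressing short RET-9 isoform, treated 2 h; 50 μg total lysate immunoblotted with anti-phospho-Y1062 and anti-phospho-Y905 RET antibodies, normalized to total RET; ECL detection. Compound from 50 mM DMSO stock diluted in growth medium.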

Series [2] relates to Proto-oncogene tyrosine-protein kinase receptor Ret (Homo sapiens), P07949 [A883F]. Kind of series: Inhibition of RET isoform 9 A883F mutant (unknown origin) expressed in rat Rat1 assessed as reduction in RET phosphorylation at Y905 residue at 1 to 100 nM measured after 2 hrs by Western blot analysis. Type of series: cell-based. In outline: as §1
Series [3] has as its system BCPAP. Kind of series: Effect on MAPK phosphorylation in RET deficient human BCPAP cells at 1 to 100 nM measured after 2 hrs by western blot analysis. Type of series: cell-based.
Series [4] is described as follows: Toxicity in BALB/c nu/nu mouse assessed as change in alkaline phosphatase level at 10 mg/kg, po administered daily for 7 days. Type of series: organism-based. To be noted: in vivo, 168 h. In outline:
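Mice dosed orally with 10 mg/kg/day for 7 days; standard blood markers of organ damage measured.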

Series [5] is described as follows: Toxicity in BALB/c nu/nu mouse assessed as change in phosphorus level at 10 mg/kg, po administered daily for 7 days. The note with it: in vivo, 168 h. Type of series: organism-based.
For series [6], the system named is Proto-oncogene tyrosine-protein kinase receptor Ret (Homo sapiens), P07949 [C634W]. Kind of series: Inhibition of Ret isoform 9 C634W mutant in human TT cells assessed as reduction in SHC phosphorylation at 0.3 to 30 nM measured after 2 hrs by Western blot analysis. It is filed as cell-based.
In series [7] the test system is A549. Description: Cytotoxicity against RET deficient human A549 cells supplemented with fresh medium containing compound for every 2 to 3 days measured during compound dosing. Type of series: functional, cell-based. In short, it runs like this: (§2)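 Human RET-negative lines were seeded in six-well plates at 10000 cells/well, in 5% FCS (Nthy-ori-3-1) or 10% FCS (BCPAP, 8505-C, CALU-1, A549, PC-9). Drug or vehicle was added the day after plating, with medium changed every 2–3 days. Cells were counted every 2–3 days. IC50 was fitted from the last day of the growth curves.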

Series [8] concerns Mus musculus. Description: In vivo inhibition of RET isoform 9 C634Y mutant transfected in mouse NIH/3T3 cells implanted BALB/c nu/nu mouse assessed as reduction in SHC phosphorylation at 3 mg/kg, po administered once daily via gavage for 2 days measured 3 hrs post-last dose by Western blot analysis.
Series [9] concerns Proto-oncogene tyrosine-protein kinase receptor Ret (Homo sapiens), P07949 [C634W]. Description: Inhibition of Ret isoform 9 C634W mutant in human TT cells assessed as reduction in phosphorylation at Y1062 residue at 0.3 to 30 nM measured after 2 hrs by Western blot analysis. It is filed as cell-based.
The target of series [10] is T1, Coiled-coil domain-containing protein 6/Tyrosine-protein kinase receptor RET (Homo sapiens) (UniProt P07949+Q16204). Description: Inhibition of CCDC6/RET in human LC2/ad cells assessed as reduction in RET phosphorylation at Y1062 residue at 0.3 to 30 nM measured after 2 hrs by Western blot analysis. It is filed as cell-based.
Series [11] deals with 8505C. Kind of series: Effect on MAPK phosphorylation in RET deficient human 8505C cells at 1 to 100 nM measured after 2 hrs by western blot analysis. Type of series: cell-based.
Series [12] concerns the target T1, Coiled-coil domain-containing protein 6/Tyrosine-protein kinase receptor RET (Homo sapiens). Description: Inhibition of CCDC6/RET in human TPC1 cells assessed as reduction in RET phosphorylation at Y1062 residue at 0.3 to 30 nM measured after 2 hrs by Western blot analysis. It is filed as cell-based.
Series [13] has the same target. Description: Inhibition of CCDC6/RET in human LC2/ad cells assessed as reduction in MAPK phosphorylation at 0.3 to 30 nM measured after 2 hrs by Western blot analysis. It is filed as cell-based.
Series [14] deals with GTPase HRas (Homo sapiens), P01112 [G12V]. Description: Inhibition of HRAS G12V mutant (unknown origin) expressed in mouse NIH/3T3 cells assessed as reduction in cell proliferation up to 100 nM supplemented with fresh medium containing compound for every 2 to 3 days measured at 2 days interval during compound dosing. It is filed as cell-based. In short, it runs like this:
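NIH3T3 transformants seeded 10000/well in 2% calf serum; next day drug or vehicle added, medium changed every 2–3 days; cells counted every 2 days; IC50 from curve fit of last-day counts.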

The species entered for series [15] is Homo sapiens. Description: Inhibition of NCOA4/RET isoform 9 (unknown origin) expressed in mouse NIH/3T3 cells assessed as reduction in RET phosphorylation at Y905 residue at 1 to 100 nM measured after 2 hrs by Western blot analysis. Type of series: cell-based. In short, it runs like this: as §1
Series [16] deals with 8505C. Description: Cytotoxicity against RET deficient human 8505C cells supplemented with fresh medium containing compound for every 2 to 3 days measured during compound dosing. It is filed as functional, cell-based. In outline:
as §2

Series [17] deals with T1, Coiled-coil domain-containing protein 6/Tyrosine-protein kinase receptor RET (Homo sapiens). Description: Inhibition of CCDC6/RET in human LC2/ad cells assessed as reduction in SHC phosphorylation at 0.3 to 30 nM measured after 2 hrs by Western blot analysis. It is filed as cell-based.
Series [18] has as its target Vascular endothelial growth factor receptor 2 (Homo sapiens, UniProt P35968). Kind of series: Inhibition of recombinant human VEGFR2 expressed in HEK293 cells assessed as reduction in VEGFA-induced VEGFR2 autophosphorylation at 1 to 10 nM preincubated for 2 hrs followed by VEGFA-stimulation and measured after 15 mins by Western blot analysis. It is filed as cell-based. In short, it runs like this:
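HEK293 transiently transfected with human VEGFR2; 36 h post-transfection serum-starved 12 h, compound or vehicle 2 h, then VEGFA 100 ng/mL for 15 min; lysates blotted for phospho-VEGFR2, normalized to total VEGFR2.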

The target of series [19] is T2, SHC-transforming protein 1 (Homo sapiens) (UniProt P29353).
T2 sequence (whole entry): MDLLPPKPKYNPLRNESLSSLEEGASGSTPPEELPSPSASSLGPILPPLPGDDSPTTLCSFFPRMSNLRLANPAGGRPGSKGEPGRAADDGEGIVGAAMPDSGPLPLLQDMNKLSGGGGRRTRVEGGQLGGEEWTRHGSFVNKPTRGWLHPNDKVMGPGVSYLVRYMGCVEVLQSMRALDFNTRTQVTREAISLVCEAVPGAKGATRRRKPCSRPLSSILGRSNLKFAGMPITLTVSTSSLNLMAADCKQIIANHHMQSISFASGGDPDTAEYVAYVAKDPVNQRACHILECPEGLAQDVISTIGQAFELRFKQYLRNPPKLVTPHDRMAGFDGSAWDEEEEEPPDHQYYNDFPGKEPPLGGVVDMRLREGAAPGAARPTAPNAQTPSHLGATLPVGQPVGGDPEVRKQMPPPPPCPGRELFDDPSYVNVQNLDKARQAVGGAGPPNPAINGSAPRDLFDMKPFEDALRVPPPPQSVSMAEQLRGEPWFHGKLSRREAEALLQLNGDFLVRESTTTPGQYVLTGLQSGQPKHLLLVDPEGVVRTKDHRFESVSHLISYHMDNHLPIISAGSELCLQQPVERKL
Description: Effect on SHC phosphorylation in RET deficient human Nthy-ori 3-1 cells at 1 to 100 nM measured after 2 hrs by western blot analysis.

T1 sequence (P07949 29-1114 limits assumed): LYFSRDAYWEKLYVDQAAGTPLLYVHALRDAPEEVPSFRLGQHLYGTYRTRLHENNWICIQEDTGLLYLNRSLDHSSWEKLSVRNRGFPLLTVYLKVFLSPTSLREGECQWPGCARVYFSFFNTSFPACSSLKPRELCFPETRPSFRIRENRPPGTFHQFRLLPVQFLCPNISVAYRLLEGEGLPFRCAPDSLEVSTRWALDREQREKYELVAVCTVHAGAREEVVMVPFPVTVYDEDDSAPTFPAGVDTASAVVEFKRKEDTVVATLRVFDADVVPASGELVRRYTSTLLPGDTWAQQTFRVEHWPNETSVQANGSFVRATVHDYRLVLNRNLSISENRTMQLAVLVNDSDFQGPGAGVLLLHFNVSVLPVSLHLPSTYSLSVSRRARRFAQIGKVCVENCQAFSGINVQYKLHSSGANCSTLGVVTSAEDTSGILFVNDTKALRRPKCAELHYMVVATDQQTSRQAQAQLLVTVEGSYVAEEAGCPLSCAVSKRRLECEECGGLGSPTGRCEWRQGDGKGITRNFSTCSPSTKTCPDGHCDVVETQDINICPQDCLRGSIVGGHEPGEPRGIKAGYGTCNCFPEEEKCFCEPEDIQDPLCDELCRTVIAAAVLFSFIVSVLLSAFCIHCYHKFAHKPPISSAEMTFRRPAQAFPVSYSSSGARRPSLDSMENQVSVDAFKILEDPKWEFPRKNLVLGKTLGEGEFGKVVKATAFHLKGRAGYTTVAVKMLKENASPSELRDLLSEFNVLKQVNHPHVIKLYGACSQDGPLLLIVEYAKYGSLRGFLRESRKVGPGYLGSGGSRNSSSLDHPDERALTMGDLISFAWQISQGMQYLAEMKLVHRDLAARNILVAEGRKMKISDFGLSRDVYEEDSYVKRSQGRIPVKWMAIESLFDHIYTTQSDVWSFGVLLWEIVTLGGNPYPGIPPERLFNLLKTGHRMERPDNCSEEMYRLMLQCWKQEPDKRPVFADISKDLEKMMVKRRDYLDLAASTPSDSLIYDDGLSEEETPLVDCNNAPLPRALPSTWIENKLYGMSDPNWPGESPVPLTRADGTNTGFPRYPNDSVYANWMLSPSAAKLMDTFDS
T1 sequence (Q16204 2-474 partner limits assumed): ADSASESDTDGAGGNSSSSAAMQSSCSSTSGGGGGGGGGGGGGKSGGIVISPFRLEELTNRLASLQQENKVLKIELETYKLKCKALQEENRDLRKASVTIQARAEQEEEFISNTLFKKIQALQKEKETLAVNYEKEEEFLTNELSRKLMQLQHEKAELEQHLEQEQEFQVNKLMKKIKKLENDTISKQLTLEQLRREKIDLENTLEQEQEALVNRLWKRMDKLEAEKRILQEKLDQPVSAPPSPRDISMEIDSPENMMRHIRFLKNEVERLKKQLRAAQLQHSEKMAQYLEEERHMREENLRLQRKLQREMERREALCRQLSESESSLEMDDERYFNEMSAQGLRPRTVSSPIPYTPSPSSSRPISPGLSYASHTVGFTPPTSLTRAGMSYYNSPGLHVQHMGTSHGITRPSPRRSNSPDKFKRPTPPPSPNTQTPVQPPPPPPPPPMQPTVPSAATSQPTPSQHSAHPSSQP
Proto-oncogene tyrosine-protein kinase receptor Ret (Homo sapiens), P07949 [C634W], sequence (P07949 whole entry C634W, the tested form may be a part, canonical isoform): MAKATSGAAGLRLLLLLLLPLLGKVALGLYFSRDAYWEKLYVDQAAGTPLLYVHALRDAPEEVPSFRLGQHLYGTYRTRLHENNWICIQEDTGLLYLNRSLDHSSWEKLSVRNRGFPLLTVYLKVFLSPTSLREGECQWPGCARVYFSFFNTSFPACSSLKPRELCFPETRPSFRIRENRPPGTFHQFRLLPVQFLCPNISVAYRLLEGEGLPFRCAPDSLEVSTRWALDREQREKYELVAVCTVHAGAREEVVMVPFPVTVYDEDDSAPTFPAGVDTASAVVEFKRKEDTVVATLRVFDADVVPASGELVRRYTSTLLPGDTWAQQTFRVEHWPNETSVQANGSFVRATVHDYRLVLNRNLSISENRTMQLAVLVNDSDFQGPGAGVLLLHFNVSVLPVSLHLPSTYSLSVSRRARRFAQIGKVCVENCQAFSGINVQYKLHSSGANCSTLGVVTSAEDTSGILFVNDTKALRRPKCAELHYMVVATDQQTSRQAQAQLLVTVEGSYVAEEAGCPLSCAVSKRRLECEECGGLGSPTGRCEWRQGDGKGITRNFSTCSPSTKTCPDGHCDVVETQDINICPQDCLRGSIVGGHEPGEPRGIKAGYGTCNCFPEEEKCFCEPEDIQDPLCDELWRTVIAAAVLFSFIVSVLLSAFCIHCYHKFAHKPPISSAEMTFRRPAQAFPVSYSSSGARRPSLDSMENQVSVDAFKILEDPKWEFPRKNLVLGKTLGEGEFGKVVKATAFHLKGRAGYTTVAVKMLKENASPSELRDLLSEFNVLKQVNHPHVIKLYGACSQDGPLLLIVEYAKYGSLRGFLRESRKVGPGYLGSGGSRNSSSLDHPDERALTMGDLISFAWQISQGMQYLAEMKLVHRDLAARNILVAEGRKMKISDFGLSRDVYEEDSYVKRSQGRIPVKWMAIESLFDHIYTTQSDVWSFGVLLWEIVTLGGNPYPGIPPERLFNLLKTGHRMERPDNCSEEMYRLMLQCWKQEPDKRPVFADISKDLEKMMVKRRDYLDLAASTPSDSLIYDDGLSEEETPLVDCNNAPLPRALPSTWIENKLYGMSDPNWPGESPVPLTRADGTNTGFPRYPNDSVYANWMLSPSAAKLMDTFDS
Proto-oncogene tyrosine-protein kinase receptor Ret (Homo sapiens), P07949 [A883F], sequence (P07949 whole entry A883F, canonical isoform): as the sequence (P07949 whole entry C634W, the tested form may be a part, canonical isoform) above, with W634C, A883F counted along it
Proto-oncogene tyrosine-protein kinase receptor Ret (Homo sapiens), P07949 [V804L], sequence (P07949 whole entry V804L, canonical isoform): as the sequence (P07949 whole entry C634W, the tested form may be a part, canonical isoform) above, with W634C, V804L counted along it
GTPase HRas (Homo sapiens), P01112 [G12V], sequence (P01112 whole entry G12V): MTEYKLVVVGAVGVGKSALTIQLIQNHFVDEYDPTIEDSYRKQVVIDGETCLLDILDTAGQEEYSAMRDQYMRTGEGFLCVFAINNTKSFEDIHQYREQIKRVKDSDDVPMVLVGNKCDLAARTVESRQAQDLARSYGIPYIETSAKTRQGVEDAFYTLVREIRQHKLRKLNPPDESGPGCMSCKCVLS
Vascular endothelial growth factor receptor 2, sequence (P35968 whole entry): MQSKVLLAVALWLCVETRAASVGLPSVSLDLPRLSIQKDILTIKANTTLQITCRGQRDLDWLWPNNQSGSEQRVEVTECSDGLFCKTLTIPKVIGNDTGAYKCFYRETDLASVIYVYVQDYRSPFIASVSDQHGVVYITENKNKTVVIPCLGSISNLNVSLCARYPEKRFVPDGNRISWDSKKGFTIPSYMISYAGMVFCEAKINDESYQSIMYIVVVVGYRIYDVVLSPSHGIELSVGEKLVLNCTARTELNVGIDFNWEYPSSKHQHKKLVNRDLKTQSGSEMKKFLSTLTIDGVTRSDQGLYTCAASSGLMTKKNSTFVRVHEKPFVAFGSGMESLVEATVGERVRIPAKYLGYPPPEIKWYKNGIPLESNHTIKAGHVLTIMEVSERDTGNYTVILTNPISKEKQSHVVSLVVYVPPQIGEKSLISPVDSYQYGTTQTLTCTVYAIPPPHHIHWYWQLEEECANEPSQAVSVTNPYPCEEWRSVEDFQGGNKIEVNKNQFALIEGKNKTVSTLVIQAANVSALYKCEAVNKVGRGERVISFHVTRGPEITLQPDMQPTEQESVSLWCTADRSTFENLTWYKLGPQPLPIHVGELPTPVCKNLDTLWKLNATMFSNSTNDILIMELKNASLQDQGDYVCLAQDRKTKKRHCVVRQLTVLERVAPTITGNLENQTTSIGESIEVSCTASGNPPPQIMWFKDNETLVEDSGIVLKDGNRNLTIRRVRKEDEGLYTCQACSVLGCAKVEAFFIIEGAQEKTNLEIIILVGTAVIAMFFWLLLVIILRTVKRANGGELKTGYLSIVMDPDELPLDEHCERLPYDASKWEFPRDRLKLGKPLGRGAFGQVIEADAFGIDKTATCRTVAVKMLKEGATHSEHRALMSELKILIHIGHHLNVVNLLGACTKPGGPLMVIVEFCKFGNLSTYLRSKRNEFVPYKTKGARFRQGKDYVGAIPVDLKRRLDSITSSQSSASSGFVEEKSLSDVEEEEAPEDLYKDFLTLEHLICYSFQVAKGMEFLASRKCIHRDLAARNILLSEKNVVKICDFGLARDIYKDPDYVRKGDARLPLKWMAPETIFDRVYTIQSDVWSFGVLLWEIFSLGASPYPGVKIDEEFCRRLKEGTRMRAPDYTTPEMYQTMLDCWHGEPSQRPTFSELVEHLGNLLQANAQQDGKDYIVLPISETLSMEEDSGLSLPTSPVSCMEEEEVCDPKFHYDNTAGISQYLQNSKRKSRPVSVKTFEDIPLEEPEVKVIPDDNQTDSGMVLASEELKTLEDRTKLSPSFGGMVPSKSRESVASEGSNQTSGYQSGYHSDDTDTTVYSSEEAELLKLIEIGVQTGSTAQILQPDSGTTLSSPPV

`CC(C)(C)c1cc(NC(=O)Cc2ccc(-n3cnc4cc(-c5ccc(S(C)(=O)=O)cc5)ccc43)cc2)no1`: the inhibition entry in [1], in [2], in [6], in series [8], in series [9] and in series [10] was “Active” throughout. Moreover, the inhibition entry in series [12], in series [15], in series [17] and in series [18] was “Active” each time. The result in [3], in [11] and in [19] was inactive. Also, the Activity result in series [4] and in series [5] was “Non-Toxic” in each case. Moreover, the IC50 in [7] and in [16] was more than 100 nM each time. Further, the inhibition result in series [13] and in series [14] was “inactive” throughout.
